Laboratory results as given in ChEMBL document CHEMBL1155020, “Trithiocarbonates as a novel class of HDAC inhibitors: SAR studies, isoenzyme selectivity, and pharmacological profiles” (J Med Chem, 2008).

Assays:
Histone deacetylase 1 = Histone deacetylase 1 (Homo sapiens, UniProt Q13547); experiment: Inhibition of recombinant HDAC1 expressed in HEK293 cells; format: cell-based
[1] = target: T1, Protein deacetylase HDAC6 (Homo sapiens, UniProt Q9UBN7); experiment: Inhibition of recombinant HDAC6 expressed in HEK293 cells; format: cell-based
T1 sequence (Q9UBN7 whole entry): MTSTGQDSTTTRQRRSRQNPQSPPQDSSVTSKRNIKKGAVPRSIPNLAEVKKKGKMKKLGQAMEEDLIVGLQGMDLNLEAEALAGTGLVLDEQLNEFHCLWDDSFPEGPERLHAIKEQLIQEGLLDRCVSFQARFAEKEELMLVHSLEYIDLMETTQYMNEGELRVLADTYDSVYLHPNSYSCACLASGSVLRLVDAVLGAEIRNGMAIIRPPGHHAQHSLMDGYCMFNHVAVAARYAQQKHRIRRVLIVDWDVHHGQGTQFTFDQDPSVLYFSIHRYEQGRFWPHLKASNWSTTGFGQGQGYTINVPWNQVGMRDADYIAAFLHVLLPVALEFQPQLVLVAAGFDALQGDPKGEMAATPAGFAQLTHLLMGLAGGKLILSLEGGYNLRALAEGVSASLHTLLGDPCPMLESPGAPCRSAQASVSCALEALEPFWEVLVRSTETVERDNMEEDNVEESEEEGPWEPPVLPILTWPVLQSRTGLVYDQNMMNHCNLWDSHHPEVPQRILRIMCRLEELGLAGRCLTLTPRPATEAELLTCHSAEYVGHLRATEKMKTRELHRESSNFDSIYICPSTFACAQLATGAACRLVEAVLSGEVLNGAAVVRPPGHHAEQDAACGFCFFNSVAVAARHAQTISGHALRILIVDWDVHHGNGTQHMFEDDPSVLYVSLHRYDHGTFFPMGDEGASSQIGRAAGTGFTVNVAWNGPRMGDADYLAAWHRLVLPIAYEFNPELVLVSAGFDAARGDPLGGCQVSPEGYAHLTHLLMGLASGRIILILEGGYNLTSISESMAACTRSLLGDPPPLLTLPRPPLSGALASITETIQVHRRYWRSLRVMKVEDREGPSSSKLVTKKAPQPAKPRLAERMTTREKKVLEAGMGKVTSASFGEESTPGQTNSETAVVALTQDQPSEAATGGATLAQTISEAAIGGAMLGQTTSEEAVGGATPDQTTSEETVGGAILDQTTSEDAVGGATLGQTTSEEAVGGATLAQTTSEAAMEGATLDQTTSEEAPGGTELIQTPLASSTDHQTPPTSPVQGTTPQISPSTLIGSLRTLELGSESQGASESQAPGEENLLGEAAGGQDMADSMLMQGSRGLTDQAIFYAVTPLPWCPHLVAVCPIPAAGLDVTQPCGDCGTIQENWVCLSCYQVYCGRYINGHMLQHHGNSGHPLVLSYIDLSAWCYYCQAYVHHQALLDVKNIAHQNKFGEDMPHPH

Histone deacetylase [2] = experiment: Inhibition of nuclear HDAC isolated from human HeLa cells; format: cell-based
Histone deacetylase [3] = experiment: Inhibition of HDAC in human HeLa cells; format: cell-based
HeLa = experiment: Cytotoxicity against human HeLa cells after 72 hrs by alamar blue assay; format: functional, cell-based
Method in brief: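 HeLa cells were seeded at densities allowing growth through 72 h of compound exposure at 37 °C, 5% CO2. Viability was read by Alamar Blue (resazurin) reduction. Replicate assays were averaged, and IC50 was taken from concentration-effect curves.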

Histone deacetylase 1, sequence (Q13547 whole entry): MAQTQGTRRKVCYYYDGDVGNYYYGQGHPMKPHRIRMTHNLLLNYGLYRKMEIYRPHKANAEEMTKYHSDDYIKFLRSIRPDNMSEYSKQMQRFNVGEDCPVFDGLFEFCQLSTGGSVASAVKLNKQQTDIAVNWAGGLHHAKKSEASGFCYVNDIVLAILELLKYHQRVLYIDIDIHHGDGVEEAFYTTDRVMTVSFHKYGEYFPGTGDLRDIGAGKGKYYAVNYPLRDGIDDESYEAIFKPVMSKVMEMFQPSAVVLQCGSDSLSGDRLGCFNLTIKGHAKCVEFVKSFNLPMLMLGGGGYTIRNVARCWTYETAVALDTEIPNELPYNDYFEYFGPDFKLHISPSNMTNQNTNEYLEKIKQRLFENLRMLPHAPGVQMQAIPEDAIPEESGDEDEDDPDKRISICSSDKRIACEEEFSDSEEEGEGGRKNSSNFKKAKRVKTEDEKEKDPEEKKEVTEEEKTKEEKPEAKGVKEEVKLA

IC50 (Histone deacetylase 1) [nM]	IC50 [1] [nM]	IC50 (Histone deacetylase [2]) [µM]	IC50 (Histone deacetylase [3]) [µM]	Compound	IC50 (HeLa) [µM]
530	519	0.015	2.77	CCSC(=S)SCC(=O)c1cccc(S(=O)(=O)Nc2ccc(OC)cc2)c1	5.17
27900	521	0.074	1.11	CCSC(=S)SCC(=O)c1ccc(C(=O)Nc2ccccc2)cc1	25.8
980	119	0.066	0.748	CCSC(=S)SCC(=O)c1ccc(NC(=O)c2cnc3ccccc3c2)cc1	50
1870	382	0.042	0.8	CCSC(=S)SCC(=O)c1ccc(NS(=O)(=O)c2ccccc2)cc1	9.04
25800	390	0.379	2.99	CCSC(=S)SCC(=O)c1ccc(Nc2ncnc3ccccc23)cc1	2.65
2490	979	0.025	1.74	CCSC(=S)SCC(=O)c1ccc(NS(=O)(=O)c2ccc(Cl)cc2)cc1	10.4
9720	4570	0.128	11.6	COc1ccc(C(=O)CSC(=S)SCCOc2ccccc2)cc1	5.46
1560	181	0.097	1.15	CCSC(=S)SCC(=O)c1cccc(S(=O)(=O)Nc2cccc(C(N)=O)c2)c1	7.74
1680	180	0.318	0.857	CCSC(=S)SCC(=O)c1ccc(NC(C)=O)cc1	1.46
3460	1250	0.048	9.08	CCSC(=S)SCC(=O)c1cccc(NS(=O)(=O)c2ccc(Cl)cc2)c1	46.6
589	340	0.008	0.299	CCSC(=S)SCC(=O)c1ccc(S(=O)(=O)Nc2ccc(Cl)cc2)cc1	6.08
8940	2130	0.293	5.53	COCCSC(=S)SCC(=O)c1ccc(OC)cc1	7.88
10400	175	0.074	7.46	CCSC(=S)SCC(=O)c1ccc(NC(=O)c2ccccc2)cc1	15.8
227	245	0.016	0.377	CCSC(=S)SCC(=O)c1ccc(S(=O)(=O)Nc2ccc(OC)cc2)cc1	4.32
6110	1090	1.26	8.95	CCSC(=S)SCC(=O)c1ccc(NS(C)(=O)=O)cc1	45.8
7510	1640	0.467	3.47	COc1ccc(C(=O)CSC(=S)SCCNC(C)=O)cc1	11.1
1550	104	0.127	2.78	CCSC(=S)SCC(=O)c1cccc(NS(=O)(=O)c2ccccc2)c1	11.9
4560	1220	0.375	4.67	CCSC(=S)SCC(=O)c1ccc(OC)cc1	1.96

The remaining lines, values behind:

Compound	IC50 (Histone deacetylase 1) [nM]	IC50 [1] [nM]	IC50 (Histone deacetylase [2]) [µM]	IC50 (Histone deacetylase [3]) [µM]	IC50 (HeLa) [µM]
CCSC(=S)SCC(=O)c1ccc(C(=O)NCc2ccccc2)s1	340	44	0.019	0.411	13
CCSC(=S)SCC(=O)c1cccc(NC(=O)c2cccnc2)c1	388	38	0.184	0.646	7.02
CCSC(=S)SCC(=O)c1ccc(-c2ccc(N)cn2)s1	831	43	0.083	1.18	0.452
CCSC(=S)SCC(=O)c1ccc(C(=O)Nc2ccccc2)s1	31600	245	0.063	0.423	50
CCSC(=S)SCC(=O)c1cccc(C(=O)Nc2ccccc2)c1	1670	517	0.124	1.23	2.4
CCSC(=S)SCC(=O)c1ccc(C(=O)NCc2ccccc2)cc1	5780	830	0.09	1.5	23.9
CCNC(=S)SCC(=O)c1ccc(NC(C)=O)cc1	141	18	0.094	1.12	11
CCSC(=S)SCC(=O)c1cccc(C(=O)NCCOc2ccccc2)c1	328	198	0.027	0.5	10.2
CCSC(=S)SCC(=O)c1ccc(CNC(=O)c2ccccc2)cc1	523	301	0.046	0.632	12.7
CCSC(=S)SCC(=O)c1cccc(NC(C)=O)c1	2930	329	0.506	3.28	9.38
CCOC(=S)SCC(=O)c1ccc(OC)cc1	1380	448	0.811	4.72	4.64
CCSC(=S)SCC(=O)c1cccc(NC(=O)c2cnc3ccccc3c2)c1	592	89	0.036	0.483	9.61
CCNC(=S)SCC(=O)c1ccc(OC)cc1	215	94	0.195	–	7.8
CCSC(=S)SCC(=O)c1ccc(CN(C)C(C)=O)cc1	946	256	0.384	6.33	21.5
CCSC(=S)SCC(=O)c1ccc(C(=O)NCCOc2ccccc2)cc1	712	483	0.032	0.964	18.2
CCSC(=S)SCC(=O)c1ccc(CNC(C)=O)cc1	7120	346	0.719	2.07	17.9
CCSC(=S)SCC(=O)c1cccc(C(=O)NCc2ccccc2)c1	672	195	0.049	0.533	13.1
CCSC(=S)SCC(=O)c1cccc(CNC(C)=O)c1	38200	816	6.59	6.82	11.3
CCSC(=S)SCC(=O)c1ccc(C(=O)N[C@@H](C)c2ccccc2)s1	497	135	0.049	1.03	15.8
CCOC(=O)SCC(=O)c1ccc(OC)cc1	21200	5360	2.81	9.79	18.5
CCCC(=S)SCC(=O)c1ccc(OC)cc1	422	110	0.123	3.41	5.71
CCCC(=S)SCC(=O)c1ccc(NC(C)=O)cc1	164	23	0.087	1.37	6.41
CCSC(=S)SCC(=O)c1ccc(C(=O)NCc2cc(C)cc(C)c2)s1	587	396	0.015	0.836	31.3
CCNC(=O)SCC(=O)c1ccc(OC)cc1	368	132	0.115	3.18	13.3
